Consider two molecules from article PMC6919324 (European journal of pharmaceutics and biopharmaceutics : …, 2019).

Data set [1] addresses T1, P-gp (Homo sapiens, UniProt P08183). Put plainly: Caco-2 transwell basolateral to apical transport of P-gp substrates. The class given is in vitro ADME. Background: Caco-2 monolayers are a common model of the intestinal barrier.
Data set [2] concerns the target T1, P-gp. Kind of data set: Biosimilar mucus transport study of R123 in Caco-2 transwells. Type of data set: in vitro ADME.
In data set [3] the target is P-gp (Mus musculus, UniProt P21447). Put plainly: Ex vivo mouse jejunum intestinal sac, mucosal to serosal R123 transport. The class given is in vitro ADME, BALB/c mice. The following applies: BALB/c, with microdevices, 3000 microdevices/cm^2. Summed up:
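Intestinal sacs from three BALB/c mice aged 18–20 weeks, with one end tied off, were incubated in media at 37°C. Over time the serosal-side solution was removed and replaced with fresh media. Fluorescence of the removed solution was read at excitation 495 nm and emission 560 nm.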

T1 sequence (P08183 whole entry): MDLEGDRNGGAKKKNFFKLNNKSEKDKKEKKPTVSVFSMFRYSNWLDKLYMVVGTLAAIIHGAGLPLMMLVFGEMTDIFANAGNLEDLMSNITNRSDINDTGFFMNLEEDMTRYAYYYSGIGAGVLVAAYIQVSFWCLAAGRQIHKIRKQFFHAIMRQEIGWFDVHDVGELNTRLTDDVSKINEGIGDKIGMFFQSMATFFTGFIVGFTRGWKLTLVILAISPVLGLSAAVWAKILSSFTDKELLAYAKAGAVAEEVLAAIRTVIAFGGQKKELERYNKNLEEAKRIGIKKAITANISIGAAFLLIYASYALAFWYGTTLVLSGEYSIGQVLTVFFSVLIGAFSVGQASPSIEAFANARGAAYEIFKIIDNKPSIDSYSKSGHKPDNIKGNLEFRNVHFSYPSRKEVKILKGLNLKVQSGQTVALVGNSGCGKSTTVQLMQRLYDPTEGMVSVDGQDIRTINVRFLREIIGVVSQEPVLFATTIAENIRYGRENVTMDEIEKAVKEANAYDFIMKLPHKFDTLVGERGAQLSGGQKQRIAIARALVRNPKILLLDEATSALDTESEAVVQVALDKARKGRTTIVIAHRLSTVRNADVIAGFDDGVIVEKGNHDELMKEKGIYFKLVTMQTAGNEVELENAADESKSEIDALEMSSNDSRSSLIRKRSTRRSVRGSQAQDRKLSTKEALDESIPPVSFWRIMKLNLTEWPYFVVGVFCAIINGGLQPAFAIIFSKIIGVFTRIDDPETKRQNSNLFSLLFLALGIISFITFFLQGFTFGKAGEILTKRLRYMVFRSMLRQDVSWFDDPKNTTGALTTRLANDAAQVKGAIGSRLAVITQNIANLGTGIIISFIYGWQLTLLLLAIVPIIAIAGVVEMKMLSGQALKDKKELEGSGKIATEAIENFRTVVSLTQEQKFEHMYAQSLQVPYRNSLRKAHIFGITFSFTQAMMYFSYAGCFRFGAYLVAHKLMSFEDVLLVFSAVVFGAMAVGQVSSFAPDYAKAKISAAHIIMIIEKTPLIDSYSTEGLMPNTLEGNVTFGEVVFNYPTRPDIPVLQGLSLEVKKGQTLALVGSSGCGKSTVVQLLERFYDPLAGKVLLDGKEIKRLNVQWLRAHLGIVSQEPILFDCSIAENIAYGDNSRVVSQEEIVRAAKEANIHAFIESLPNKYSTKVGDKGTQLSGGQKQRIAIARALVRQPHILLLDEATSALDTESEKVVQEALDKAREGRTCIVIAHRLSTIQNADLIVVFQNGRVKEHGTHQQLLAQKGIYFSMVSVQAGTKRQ
Sequence of P-gp (Mus musculus, UniProt P21447) (P21447 whole entry): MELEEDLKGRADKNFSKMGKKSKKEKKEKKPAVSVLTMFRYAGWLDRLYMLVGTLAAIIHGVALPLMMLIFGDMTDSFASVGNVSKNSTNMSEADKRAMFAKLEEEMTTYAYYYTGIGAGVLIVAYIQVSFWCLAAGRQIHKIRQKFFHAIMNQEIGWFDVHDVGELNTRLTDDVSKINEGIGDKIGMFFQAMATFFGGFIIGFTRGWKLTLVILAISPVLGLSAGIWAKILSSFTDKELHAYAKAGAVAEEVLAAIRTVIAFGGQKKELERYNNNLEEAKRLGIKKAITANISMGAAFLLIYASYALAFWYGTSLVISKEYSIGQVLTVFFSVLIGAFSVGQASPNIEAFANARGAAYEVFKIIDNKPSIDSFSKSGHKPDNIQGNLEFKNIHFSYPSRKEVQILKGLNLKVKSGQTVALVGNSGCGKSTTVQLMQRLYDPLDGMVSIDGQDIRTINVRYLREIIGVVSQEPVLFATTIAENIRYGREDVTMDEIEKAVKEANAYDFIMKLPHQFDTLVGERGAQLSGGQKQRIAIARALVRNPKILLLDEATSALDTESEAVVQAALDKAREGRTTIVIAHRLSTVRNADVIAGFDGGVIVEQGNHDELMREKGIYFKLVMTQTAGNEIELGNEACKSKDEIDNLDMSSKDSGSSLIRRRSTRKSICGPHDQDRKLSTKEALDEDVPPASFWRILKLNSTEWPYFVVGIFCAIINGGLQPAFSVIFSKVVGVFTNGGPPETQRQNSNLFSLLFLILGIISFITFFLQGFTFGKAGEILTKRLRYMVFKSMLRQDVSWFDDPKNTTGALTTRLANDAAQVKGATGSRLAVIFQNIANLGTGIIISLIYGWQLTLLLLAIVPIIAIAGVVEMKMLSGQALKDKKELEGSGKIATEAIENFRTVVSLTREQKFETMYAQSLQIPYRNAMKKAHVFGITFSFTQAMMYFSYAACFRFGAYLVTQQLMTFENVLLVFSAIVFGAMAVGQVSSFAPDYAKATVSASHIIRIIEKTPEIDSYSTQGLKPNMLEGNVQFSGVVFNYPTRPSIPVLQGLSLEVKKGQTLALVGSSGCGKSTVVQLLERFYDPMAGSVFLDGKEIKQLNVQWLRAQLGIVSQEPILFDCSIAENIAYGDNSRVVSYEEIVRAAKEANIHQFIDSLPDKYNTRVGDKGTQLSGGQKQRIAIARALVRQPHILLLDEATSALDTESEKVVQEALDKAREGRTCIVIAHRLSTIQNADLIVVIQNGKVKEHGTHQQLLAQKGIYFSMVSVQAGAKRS

As to `COc1cccc2c1C(=O)c1c(O)c3c(c(O)c1C2=O)C[C@@](O)(C(=O)CO)C[C@@H]3O[C@H]1C[C@H](N)[C@H](O)[C@H](C)O1` [Doxorubicin, doxorubicin], the Papp B→A in data set [1] worked out at 1.9 ± 0.35 ×10⁻⁶ cm/s.
With `COC(=O)c1ccccc1-c1c2ccc(=N)cc-2oc2cc(N)ccc12` [R123, rhodamine 123], the Papp B→A in data set [1] was 8.03 ± 3.5 ×10⁻⁶ cm/s. In addition, the Papp B→A at 5 µM in data set [2] came out at 9.25 ± 3.8 ×10⁻⁶ cm/s. In data set [3], this molecule registered a Papp at 5 µM of 0.35 ×10⁻⁶ cm/s.

As usually defined, the Papp B→A is how fast a substance crosses the layer from the basolateral side. In general, Papp refers to the rate of passage across a membrane or cell layer, normalised by area and donor concentration. High values mean ready permeation, low ones poor permeation.
